From PubChem BioAssay
Only some compounds are listed: those with a hit (about 3.7% of all), similar ones and a draw of the others.
ROMK primary: human ROMK K+ channel modulation, primary screen. AID 1918. Tet-inducible ROMK, thallium flux fluorescence; actives lie on both sides. hit rate 2% among 130,000. B-score at 10 µM;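 active = signal ratio slope over the read window, or its plate-corrected B-score, at least 3 SD from the plate mean, either direction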;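 note: B-score of the F/F0 ratio slope over 7 to 12 s after thallium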
MDM2 E3 inh: Mdm2 E3 ligase (human) inhibition. Q00987. cell-based MDM2 ubiquitination luciferase reporter, 2 h; 0 = plate control, 100 = twice control, blank-subtracted. signal enhancement, % at 5 µM. hit rate 0.11% among 210,000. AID 1230;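 active = signal enhancement of 30% or more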;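 note: luminescence tracks abundance of the self-degrading MDM2-luciferase fusion protein; higher signal means inhibition of MDM2 E3 ligase activity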
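Assay system: mammalian cells stably expressing self-ubiquitinating, self-degrading MDM2 E3–luciferase fusion. Quantity: 2000 cells in each well. Medium: DMEM culture medium. Compound dosing: single-point 5 µM. Timing: cell settling 4 h, compound treatment 2 h, both 37 °C. Technique: luciferase luminescence. Read-out basis: percent signal gain over controls, blank-subtracted. Benchmarks: plate controls and plate blanks.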
Arbovirus inh: blocks arbovirus infection. inhibition, % at 10 µM. hit rate 0.37% among 200,000. AID 1251. arbovirus infection cell-based antiviral screen; in the data active = inhibition above about 30%
Cl transport mod: modulates chloride dependent transport by human KCC2. Q9H2X9. KCC2 cells, thallium flux FluoZin-2 fluorescence. B-score of Tl+ flux slope (higher = more flux/activation; lower = inhibition) at 10 µM. hit rate 2.2% among 190,000. AID 1456;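 active = thallium flux slope and its plate-corrected score both differing from the plate sample mean at a set confidence after two filtering rounds, in either direction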;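 note: slope of fluorescence scaled to starting intensity during 10 to 20 s after thallium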
Target sequence (Q9H2X9 whole entry, looked up): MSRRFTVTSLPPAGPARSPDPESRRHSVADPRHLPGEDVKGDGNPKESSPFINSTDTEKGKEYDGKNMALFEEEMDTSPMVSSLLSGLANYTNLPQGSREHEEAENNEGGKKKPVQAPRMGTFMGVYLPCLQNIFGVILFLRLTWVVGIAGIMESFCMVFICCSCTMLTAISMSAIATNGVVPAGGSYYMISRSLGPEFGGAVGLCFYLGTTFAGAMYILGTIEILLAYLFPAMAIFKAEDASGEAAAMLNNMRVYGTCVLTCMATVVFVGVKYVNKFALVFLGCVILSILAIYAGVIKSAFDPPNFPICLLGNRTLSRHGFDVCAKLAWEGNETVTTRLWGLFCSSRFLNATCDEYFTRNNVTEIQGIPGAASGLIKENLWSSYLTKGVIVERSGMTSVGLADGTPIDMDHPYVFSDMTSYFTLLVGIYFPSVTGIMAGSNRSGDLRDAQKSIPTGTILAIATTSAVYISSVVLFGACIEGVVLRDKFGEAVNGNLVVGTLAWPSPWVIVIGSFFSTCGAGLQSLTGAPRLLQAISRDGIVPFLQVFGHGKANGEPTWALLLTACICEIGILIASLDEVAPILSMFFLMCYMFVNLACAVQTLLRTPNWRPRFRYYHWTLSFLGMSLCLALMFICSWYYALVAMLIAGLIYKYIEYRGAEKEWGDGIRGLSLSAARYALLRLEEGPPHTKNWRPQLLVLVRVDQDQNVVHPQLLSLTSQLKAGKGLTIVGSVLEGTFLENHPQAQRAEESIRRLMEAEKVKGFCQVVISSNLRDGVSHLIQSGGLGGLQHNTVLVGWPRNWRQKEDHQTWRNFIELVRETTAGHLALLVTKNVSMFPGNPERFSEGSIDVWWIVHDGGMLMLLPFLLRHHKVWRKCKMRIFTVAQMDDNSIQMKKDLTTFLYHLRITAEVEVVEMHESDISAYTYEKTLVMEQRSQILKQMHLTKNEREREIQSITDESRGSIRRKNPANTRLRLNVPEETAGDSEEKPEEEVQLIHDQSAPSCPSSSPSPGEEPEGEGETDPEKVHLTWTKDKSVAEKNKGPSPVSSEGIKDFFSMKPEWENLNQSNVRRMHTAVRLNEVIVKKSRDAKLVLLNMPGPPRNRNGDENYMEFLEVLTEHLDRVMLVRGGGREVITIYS
PKD1 kinase inh: inhibitors of human PKD1 kinase. Q15139. PKD1 kinase fluorescence polarization assay. inhibition, % (no concentration beside the values). hit rate 0.056% among 200,000. AID 797; in the data active = inhibition above about 50%
Calpain2 inh: blocks pig calpain II enzyme activity; inhibition, % at 16 µM; purified calpain II, fluorogenic peptide substrate, 30 min; hit rate 0.37% among 220,000;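 active = inhibition above about 50%, limit read from the data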
KCC2 secondary: confirmation of human KCC2 transport modulators; shares compounds with Cl transport mod; HEK293-KCC2, thallium flux, FluoZin2 fluorescence; hits give high values; normalised thallium flux (F/F0 slope) at 10 µM; hit rate 15% among 3,700;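 active = thallium flux slope above the same plate's solvent-only control mean plus 3 SD; inconclusive = the two replicate wells disagree; inactive = no significant difference from solvent-only control wells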
KCC2 bumet counter: bumetanide-insensitive thallium flux in KCC2 cells with ouabain, counter-screen; shares compounds with Cl transport mod; HEK293-KCC2 + bumetanide/ouabain, thallium flux FluoZin2; hits give high values; normalized thallium flux at 10 µM; hit rate 49% among 3,700; AID 1714;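 active = thallium entry rate above the same plate's blocked-transporter control wells by more than 3 SD; inconclusive = the two repeat wells disagree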;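 note: raw slope of fluorescence over initial fluorescence between 10 and 20 s after thallium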
KCC2 secondary2: KCC2 (human) modulation, second secondary assay | AID 1715 | hit rate 23% among 3,700 | shares compounds with Cl transport mod | normalized thallium flux at 10 µM | HEK293-KCC2, thallium flux FluoZin2 fluorescence; actives lie on both sides; F/F0 rise rate, 10–20 s post-thallium;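 active = thallium flux slope more than 3 SD above or below the plate's solvent-only control mean, mostly below; inconclusive = the two repeat wells disagreed; inactive = no significant shift from solvent-only controls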;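 note: raw slope with 0.1% DMSO as baseline and bumetanide as block control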
HEK counter1: acts in parental HEK cells, KCC2 counter-screen; AID 1716; shares compounds with Cl transport mod; HEK293 parental cells, thallium flux FluoZin2, ouabain; baseline-ratio fluorescence slope, 10–20 s after thallium; thallium flux rate (normalised fluorescence) at 10 µM; hit rate 46% among 3,700;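 active = thallium flux rate significantly above the same plate's solvent-only control wells, beyond their mean plus 3 SD; inconclusive = the two replicate wells gave conflicting results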
KCC2 retest ouab: modulates human KCC2 on retest with ouabain; AID 1717; shares compounds with Cl transport mod; raw Tl+ flux slope (below DMSO = inhibition, above = activation) at 10 µM; hit rate 48% among 3,700; HEK293-KCC2, thallium flux FluoZin2 fluorescence; bidirectional: low = inhibitor, high = activator;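 active = thallium flux slope beyond 3 SD from same-plate DMSO control mean in most replicates, usually higher, sometimes lower; inconclusive = repeat tests gave conflicting results; inactive = no significant difference from controls in most replicates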;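 note: slope of initial-normalized fluorescence between seconds 10 and 20 after thallium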
HEK293 Tl flux2: counter-screen for KCC2 modulators: effect in parental HEK293 cells; thallium flux FluoZin-2 fluorescence slope; hit rate 33% among 3,700; shares compounds with Cl transport mod; AID 1718; thallium flux slope at 10 µM;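 active = thallium flux slope above the same plate's solvent-control mean plus 3 SD in both duplicate wells; inconclusive = duplicate wells that disagreed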;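 note: run without ouabain in cells lacking the KCC2 cotransporter; slope of fluorescence scaled to its starting value between 10 and 20 s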
The depositor's hits bear a star; ? = inconclusive; . = not tested or not shown.

SMILES	ROMK primary	MDM2 E3 inh	Arbovirus inh	Cl transport mod	PKD1 kinase inh	Calpain2 inh	KCC2 secondary	KCC2 bumet counter	KCC2 secondary2	HEK counter1	KCC2 retest ouab	HEK293 Tl flux2
O=[N+]([O-])c1ccc(/C=N/NC(=S)Nc2ccccc2)o1	.	-7	-5	5.4*	2	-75	0.013*	0.026*	0.031	0.014*	0.028*	0.011*
O=C(CCN1CCN(Cc2ccccc2)CC1)Nc1cccc(Cl)c1	.	-13	7	-3.8*	-10	-19	0.0057	0.0052	0.024*	0.0078	0.014*	0.0099
COc1ccccc1/C=C/C1=NC(=C\C=C/c2ccccc2)/C(=O)O1	-0.13	-6	21	-0.31	-4	-46	.	.	.	.	.	.
CCOc1cc(/C=C2/NC(=O)N(CC(=O)OC)C2=O)ccc1OC	.	-3	-4	0.85	0	-32	.	.	.	.	.	.
COC(CNC(=O)c1cccc(-n2c(=S)[nH]c3cc(Cl)ccc3c2=O)c1)OC	0.84	-2	-1	4.4*	0	-30	?	0.021*	0.034	0.015*	?	0.012*
CSc1nc2ccc(NC(=O)c3c(-c4ccccc4)noc3C)cc2s1	0.35	-3	.	-0.2	.	-10	.	.	.	.	.	.
Cc1ccc(C)c(SCC(=O)Nc2nnc(-c3ccccc3)o2)c1	-1	-16	2	16*	-6	23	0.019*	0.057*	0.037	0.038*	0.046*	0.014*
Cc1cc(C(=O)CN2C(=O)NC3(CCC(C)CC3)C2=O)c(C)n1C (stereo unspecified)	0.8	-4	-5	0.15	-3	-16	.	.	.	.	.	.
CCCOc1ccc(C(=O)NCCO)cc1	0.59	-4	5	5.9*	-9	-3	0.0095	0.0057	0.033	0.0078	0.023	0.0099
O=C(NCCc1cn2ccccc2n1)c1cc(COc2ccc3ncccc3c2)on1	-1.4	-33	-4	.	-6	24	0.0076	0.0064	0.03	0.0074	?	0.0097
O=C(NC(=S)Nc1ccc(CN2CCOCC2)cc1)c1ccc(-c2ccc(Br)cc2)o1	.	-10	.	5.3*	.	-16	0.0096	0.0063	0.033	0.018*	?	0.011
Cc1occc1-c1nnc(SCC(=O)N2CCOCC2)n1Cc1ccco1	0.016	1	0	6.4*	-4	-14	0.0092	0.0062	0.035	0.008	0.022	0.01
Cn1c(C(=O)NCCCN2CCc3ccccc3C2)cc2c(=O)n(C)c3ccccc3c21	.	-9	-22	.	-8	-18	0.0058	0.0054	0.023*	0.0078	?	0.012
CC1CC(C)(C)CC2(C1)NC(=O)N(CC(=O)NC1CCCc3ccccc31)C2=O (stereo unspecified)	0.32	-3	2	0.073	-8	21	.	.	.	.	.	.
CC(=O)Nc1ccc(SC[C@H](CC(C)C)N2CCN(CCc3ccccc3)CCC2=O)cc1	.	1	.	-3.8*	.	30	0.0096	0.0057	0.033	0.0069	0.019	0.011
COC(=O)[C@H](Cc1ccccc1)NC(=O)N(C)Cc1ccccc1	.	-7	.	-0.87	.	4	.	.	.	.	.	.
COC(=O)C(=O)/C=C(\O)c1c(C)cc(C)cc1C	-0.01	2	.	0.45	.	-4	.	.	.	.	.	.
O=S(=O)(c1ccc(-c2ccon2)s1)N1CCN(c2ccccn2)CC1	.	-7	.	0.0063	.	20	.	.	.	.	.	.
CCOC(=O)Cc1csc(NC(=O)c2ccc(C)cc2)n1	-0.38	-18	-5	-0.074	-10	11	.	.	.	.	.	.
CCNC(=S)NN=C1CCC(C(C)(C)C)CC1 (stereo unspecified)	0.29	1	4	3.3*	-6	-14	0.0069	0.0066*	0.028	0.0092*	0.02	0.011
S=c1[nH]nc(Nc2ccccc2Cl)s1	0.15	-5	1	-5.3*	-1	15	0.0041*	0.0094*	0.022*	0.012*	0.012*	0.014*
O=C1NCC(COCc2ccco2)O1 (stereo unspecified)	-0.28	-39	11	-4.8*	2	5	0.017	0.0049	0.027	?	0.017	0.012
CCOC(=O)C1(CC2CC2)CCN(Cc2cn[nH]c2-c2ccccc2)CC1	-0.68	2	7	-0.13	0	-29	.	.	.	.	.	.
Cc1nc(NCc2ccco2)c2c3c(sc2n1)CCC3	.	-9	-18	.	-4	-46	.	.	.	.	.	.
CC(NC(=O)COC(=O)CC(c1ccccc1)c1ccccc1)c1ccccc1 (stereo unspecified)	.	-8	6	-4.7*	-11	17	0.008	0.0037	0.027	0.0053*	0.018	?
SMILES	ROMK primary	MDM2 E3 inh	Arbovirus inh	Cl transport mod	PKD1 kinase inh	Calpain2 inh	KCC2 secondary	KCC2 bumet counter	KCC2 secondary2	HEK counter1	KCC2 retest ouab	HEK293 Tl flux2
O=C(COC(=O)CNC(=O)c1ccccc1)Nc1ccc(S(=O)(=O)N2CCCC2)cc1	0.34	-26	22	-0.14	-7	18	.	.	.	.	.	.
C/C(=C/C(=O)N1CCc2ccccc21)C(=O)O	-0.16	-20	2	0.78	2	23	.	.	.	.	.	.
O=C(CS(=O)(=O)c1cn(Cc2ccc(Cl)cc2)c2ccccc12)N1CCCC1	.	-46	22	-1.9	3	-6	.	.	.	.	.	.
COc1ccc(OCC(=O)NC(=S)Nc2ccccc2F)cc1	.	-7	-3	52*	-2	-12	0.04*	0.088*	0.049*	0.028*	0.051*	0.033*
Cn1c(C(=O)NCCCN2CCCCCC2)cc2c(=O)n(C)c3ccccc3c21	.	-11	-5	-1.5	-15	-58	.	.	.	.	.	.
Cc1ccc(S(=O)(=O)N2CCC(C(=O)NCc3ccccc3Cl)CC2)cc1	-1.4	-16	1	-2.9*	8	-4	0.0052	0.0045	0.028	0.0071	0.015*	0.011
COC(=O)c1cn(CC(=O)N2C(C)CCCC2C)c2ccccc12 (stereo unspecified)	.	-4	13	-0.96	-6	22	.	.	.	.	.	.
COc1ccc(CNc2oc(COc3ccccc3)nc2C#N)cc1	-1.1	-6	2	.	1	3	0.0075	?	0.031	0.007	?	0.0096
